# XBP1 UPR activ – activators of adaptive XBP1 UPR arm, primary screen, cell-based, CHO-XBP1 luciferase reporter, luminescence, uHTS | IRE1-XBP1 UPR activation; percent of tunicamycin response, DMSO as zero | activation, % at 20 µM | 330,000 tested, 0.33% active;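 active = versus positive control, 20 µM dose yields 30% or more activation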;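 also: 100% = tunicamycin at 10 µg/mL and 0% = DMSO only wells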
#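 Test system: CHO-XBP1 luciferase reporter cells | Buffer or medium: Serum-containing F12 medium, 10% FBS | Schedule: 6 h compound exposure at 37 °C, 5% CO2 | Detection: Steady-Glo luciferase glow luminescence, 10 min after reagent addition | Read-out basis: Activation, % of tunicamycin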
# Jurkat NFkB inh – inhibitors of induced NF-kB luciferase reporter, primary screen, TCR NF-kB activation inhibitor project, cell-based, luminescence, uHTS; Jurkat, PMA/ionomycin-induced NF-kB luciferase reporter; inhibition, % at 4 µM; 330,000 tested, 0.53% active; in the data active = inhibition above about 50%
# CRFR2-BP antag – antagonists of CRF-BP/CRF-R2 complex, primary screen, cell-based, HEK293, calcium dye fluorescence, uHTS. CRF-induced calcium fluorescence. inhibition, % at 11.8 µM. 350,000 tested, 0.59% active. AID 588475, 2011;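 active = inhibition of the ligand-induced calcium signal above about 50% at the single tested concentration, limit read from the data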
# UPR CHOP act – activators of apoptotic CHOP UPR arm, primary screen, cell-based, CHO-CHOP luciferase reporter, luminescence, uHTS | UPR activation; percent of tunicamycin response over DMSO baseline | activation, % at 10 µM | 330,000 tested, 0.34% active;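 active = at 10 µM dose, activation of 40% or more, normalized to positive control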;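 also: 100% = tunicamycin at 10 µg/mL and 0% = DMSO alone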
#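 measured by = luciferase luminescence | assay system = CHO-CHOP cells, stable luciferase reporter of PERK-eIF2a-CHOP signalling | amount = 500 reporter cells seeded per well | timing = 6 h compound exposure at 37 °C after overnight seeding | controls = positive tunicamycin 10 µg/mL, negative DMSO alone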
# 697 NFkB inh – inhibitors of PMA/ionomycin-induced NF-kB reporter, 697 cells, primary screen, B-cell NF-kB inhibitor project, cell-based, luminescence, uHTS. inhibition, % at 4 µM. 697 B-cell NF-kB luciferase reporter, 16 h. AID 435022, 2010. 330,000 tested, 0.33% active; in the data active = inhibition above about 35%
# Jurkat NFkB conf – PMA/ionomycin-induced NF-kB reporter inhibitors, Jurkat retest, confirmation, T-cell NF-kB inhibitor project, cell-based, luminescence, single concentration; Jurkat NF-kB luciferase, 16 h; AID 435020, 2010; shares compounds with Jurkat NFkB inh; 2,700 tested, 27% active; inhibition, % at 4 µM;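 active = inhibition reaching about 45% at 4 µM in either replicate, limit read from the data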;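 also: plate controls were PMA/ionomycin stimulated DMSO wells for no effect and unstimulated DMSO wells for full effect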
# 697 NFkB conf – PMA/ionomycin-induced NF-kB reporter inhibitors, 697 retest, confirmation, B-cell NF-kB inhibitor project, cell-based, luminescence, single concentration | shares compounds with 697 NFkB inh | 697 B-cell NF-kB luciferase, 16 h | inhibition, % at 4 µM | 2,000 tested, 35% active; in the data active = inhibition mostly above about 28%, no sharp cut-off; inactive = mostly below about 22%
# The depositor's hits bear a star; i = inactive; . = no result shown. A selection: hits, their analogues and other compounds. The true share with any hit is near 1.8%.
SMILES,XBP1 UPR activ,Jurkat NFkB inh,CRFR2-BP antag,UPR CHOP act,697 NFkB inh,Jurkat NFkB conf,others
CSc1ccc(COC(=O)c2cc([N+](=O)[O-])ccc2N2CCOCC2)cc1,5,81*,-12,2,-85,66*,
Cc1ccc(NC2=Nc3ccccc3CS2)cc1,-10,-182,-3,-3,-331,-141,697 NFkB conf=-341
O=S1(=O)C=C(Sc2nc3cc(Cl)ccc3o2)c2ccccc21,-5,97*,-36,-9,-185,90*,
Cc1ccccc1OCCC(=O)Nc1ccc(N2CCOCC2)cc1N1CCOCC1,2,8,-8,1,-2,.,
Cc1ccc(NC(=O)c2ccc3c(c2)OCO3)cc1Cl,-2,-200,26,3,-287,-104,697 NFkB conf=-246
O=C(Nc1ccc(Cl)cc1C(=O)NCc1cccnc1)c1ccc(Cl)cc1Cl,0,51*,-67,0,-23,11,
O=C(Nc1ccc2ccccc2c1)c1onc2c1CCCC2,0,-209,25,3,-330,-138,697 NFkB conf=-306
O=C(Nc1ccc2ccccc2c1)c1ccccc1O,-7,-120,6,-2,-324,.,697 NFkB conf=-459
CCCCCCCCCCCCN1[C@@H](CC(=O)O)c2cc(F)ccc2S1(=O)=O,1,10,-2,2,16,.,
Cc1cc(C(=O)Nc2ccc3c(c2)OCCO3)ccc1[N+](=O)[O-],-9,-160,2,-1,-72,-82,
Cc1oc(-c2ccccc2Cl)nc1CSCC(=O)N1CCCC1,1,-32,20,0,i,.,697 NFkB conf=i
O=C(NC(=S)Nc1ccccn1)c1ccc(-c2ccccc2)cc1,-2,-188,-6,5,-287,-55,697 NFkB conf=-432
CC(C)(C)c1nc2c(C#N)c(-c3ccc(Cl)cc3)ccn2n1,6,-41,-13,4,-44,.,
CCc1cc2c(=O)c(-c3ccc4c(c3)OCCO4)coc2cc1OC(=O)c1ccco1,1,-223,4,1,-360,-129,697 NFkB conf=-407
Cc1[nH]n(-c2ccc([N+](=O)[O-])cc2)c(=O)c1C=NCC1CCCO1 (centres undefined),0,7,46,1,-24,.,
N#CC1(c2ccc(NC(=O)c3ccccc3F)cc2)CCCC1,-1,-210,-29,2,-281,-166,697 NFkB conf=-214
COc1ccc(-c2nc(CS(=O)CC(=O)NCc3ccco3)c(C)o2)cc1 (centres undefined),1,17,19,-1,9,.,
O=c1c2ccccc2oc2ccc(C#CC3(O)CCCCC3)cc12,-3,-161,-14,-3,-180,15,
CC(C)(C)C(=O)/C(=C/c1ccncc1)n1cncn1,-6,54*,15,25,37*,31,697 NFkB conf=42*
Cc1ccc(S(=O)(=O)NCC(=O)OCC(=O)N2C(C)CCCC2C)cc1 (centres undefined),-1,-3,4,-1,7,.,
Cc1ccc([C@@H]2[C@@H]3C(=O)N(c4ccccc4)C(=O)[C@@H]3[C@]3(C)C(=O)N(CC4CC4)CC(=O)N23)o1,0,-1,-3,0,-1,.,
CCN(C(=O)c1ccc(C(C)(C)C)cc1)c1nnc(Cn2nnc3ccccc32)s1,0,57*,9,14,96*,69*,697 NFkB conf=91*
COc1cc(C2=NOC(C(=O)NCc3ccc(F)cc3)C2)cc(OC)c1OC (centres undefined),11,68*,8,-1,29,52*,
CCOc1cc(C)nc(N2CCC(C(=O)NC3CC3)CC2)n1,.,.,-2,.,.,.,
Cc1cc2sc3ccc(C#CC4(O)CCCCC4)cc3c(=O)c2cc1C,-9,83*,-20,-9,88*,97*,697 NFkB conf=75*
SMILES,XBP1 UPR activ,Jurkat NFkB inh,CRFR2-BP antag,UPR CHOP act,697 NFkB inh,Jurkat NFkB conf,others
CCCn1c(N)c(C(=O)CSc2nc3ccccc3s2)c(=O)[nH]c1=O,6,-111,3,2,-433,.,697 NFkB conf=i
COc1ccc2oc(C(=O)Nc3nccs3)c(C)c2c1,-1,-184,.,3,-261,-100,697 NFkB conf=-187
Cc1nc2nc(CCNS(=O)(=O)c3ccc(Cl)cc3)cn2nc1C,-3,-3,0,2,-4,.,
COc1ccc(-c2cc(-c3ccccc3)no2)cc1,-7,-224,0,-2,-351,-145,697 NFkB conf=-376
O=C(Nc1ncc(Cc2ccc(SC(F)F)cc2)s1)c1ccc(OC(F)F)cc1,14,76*,-110,3,-495,58*,697 NFkB conf=-274
Cc1nn(-c2ccccc2)nc1C(=O)OCC(=O)N1CCC(C)CC1,3,14,5,1,5,.,
CC1=NNC(=O)/C1=C\c1cn(-c2ccccc2)nc1-c1ccc(Cl)cc1,-6,95*,-31,-10,37*,46*,697 NFkB conf=13
C(=N\Nc1nc2ccccc2[nH]1)/c1cccc2nccnc12,15,5,6,8,-341,.,697 NFkB conf=-110
Cc1ccc(Sc2ccc(CN3CCCC3)cc2[N+](=O)[O-])cc1,6,-22,-26,1,-36,.,
CC(C)c1ccc(/C=C/C(=O)NC2=NCCS2)cc1,0,-204,.,-1,-171,-102,
Cc1ccc(C(=O)NC2c3ccccc3-c3ccccc32)cc1,2,60*,11,3,-24,2,
COc1cc(CC(=O)NCc2ccc3c(c2)OCO3)cc(OC)c1OC,0,10,-4,0,0,.,
COc1ccc2nc(NC(=O)c3ccc4ncsc4c3)sc2c1,8,-151,-10,6,-203,-48,
CN1CCN(C(=O)c2ccccc2NC(=O)c2sc3ccccc3c2Cl)CC1,-2,16,4,0,-6,.,
O=C1c2ccccc2C(=O)C12OC(c1ccccc1)C1(C(=O)c3ccccc3C1=O)C2c1ccc([N+](=O)[O-])cc1 (centres undefined),4,-1,31,3,-13,.,
O=C1c2ccccc2C(=O)N1c1cccnc1,-1,53*,-12,0,45*,12,697 NFkB conf=-19
O=C(Nc1ccc(Cl)cc1)Nc1cccc(C(=O)O)c1,-9,76*,-4,-8,53*,44,697 NFkB conf=32*
O=C(NCc1cc(C(F)(F)F)ccc1Cl)c1cccc2c1C(=O)c1ccc(Cl)cc1S2(=O)=O,-1,17,.,3,10,.,
Cc1c2cnccc2c(C)c2c1oc1ccccc12,.,.,-36,.,.,.,

# Screening data from PubChem BioAssay.
